# Source: ChEMBL document CHEMBL2062436, “Design, synthesis, and antiviral evaluation of purine-β-lactam and purine-aminopropanol hybrids” (J Med Chem, 2012)
# Active and inactive are the calls of the source. No cut-off for these calls is given here.
# How the values were obtained:
# [1] = tested on: Human immunodeficiency virus 1; experiment: Antiviral activity against Human immunodeficiency virus 1 3B infected in MT4 cells by fluorescence analysis; type: functional, organism-based
# dengue virus type 2 = experiment: Antiviral activity against Dengue virus 2 assessed as inhibition of virus-induced cytopathic effect by cell-based assay; type: functional, organism-based
# [2] = tested on: unidentified influenza virus; experiment: Antiviral activity against unidentified influenza virus assessed as inhibition of virus-induced cytopathic effect by cell-based assay; type: functional, organism-based
# Hepatitis C virus = experiment: Antiviral activity against Hepatitis C virus infected in […] cells by luciferase assay; type: functional, organism-based; settings: Hepacivirus hominis
# Chikungunya virus = experiment: Antiviral activity against Chikungunya virus assessed as inhibition of virus-induced cytopathic effect by cell-based assay; type: functional
# Outline: (§1)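 EC50 taken as the compound concentration giving 50% inhibition of the virus-reduced cell signal, relative to uninfected cell controls.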
# [3] = Selectivity index, ratio of CC50 for host cell to EC50 for Chikungunya virus
# Outline: (§2)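 SI calculated as CC50/EC50. CC50 is the 50% cytotoxic concentration in host cells. EC50 is the concentration giving 50% inhibition of the virus-reduced signal versus uninfected cell controls.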
# Human orthopneumovirus = experiment: Antiviral activity against Human respiratory syncytial virus infected in HeLa cells; type: functional, organism-based
# [4] = Selectivity index, ratio of CC50 for HeLa cells to EC50 for Human respiratory syncytial virus; type: toxicity, cell-based; settings: read-out: Ratio CC50/EC50
# Outline: (§3)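 Ratio of CC50 to EC50. CC50 is the 50% cytotoxic concentration. EC50 is the concentration giving 50% inhibition of the virus-reduced signal relative to the uninfected cell control.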
# [5] = Cytotoxicity against human HeLa cells by luminescence assay; type: cell-based
# Coxsackievirus = experiment: Antiviral activity against Coxsackievirus assessed as inhibition of virus-induced cytopathic effect by cell-based assay; type: functional, organism-based; outline: as §1
# [6] = Selectivity index, ratio of CC50 for host cell to EC50 for Coxsackievirus; outline: as §2
# [7] = Cytotoxicity human HEL299 cells by resazurin assay; type: cell-based, HEL 299
# [8] = Selectivity index, ratio of CC50 for Hel299 cells to EC50 for Cytomegalovirus; type: toxicity, cell-based; settings: human, read-out: Ratio CC50/EC50; outline: as §3
# Cytomegalovirus = experiment: Antiviral activity against Cytomegalovirus infected in human Hel299 cells; type: functional, organism-based; settings: Human betaherpesvirus 5, HEL 299
# [9] = Selectivity index, ratio of CC50 for HepG2 cells to EC50 for Hepatitis B virus; type: toxicity, cell-based; settings: human, read-out: Ratio CC50/EC50; outline: as §3
# [10] = Cytotoxicity against human HepG2 cells by resazurin assay; type: cell-based
# Hepatitis B virus = experiment: Antiviral activity against Hepatitis B virus infected in HepG2(2.2.15) by PCR analysis; type: functional, organism-based
SMILES,Activity [1],Activity (dengue virus type 2),Activity [2],Activity (Hepatitis C virus),EC50 (Chikungunya virus) [µM],Ratio CC50/EC50 [3],EC50 (Human orthopneumovirus) [µM],selectivity ratio [4],CC50 [5] [µM],EC50 (Coxsackievirus) [µM],Ratio CC50/EC50 [6],CC50 [7] [µM],selectivity ratio [8],EC50 (Cytomegalovirus) [µM],selectivity ratio [9],CC50 [10] [µM],EC50 (Hepatitis B virus) [µM]
OC[C@@H](OCc1ccccc1)[C@H](NCCCn1cnc2c(NCc3ccccc3)ncnc21)c1ccc(Cl)cc1Cl (relative stereo),inactive,inactive,inactive,inactive,,,,,,,,,,,,,
COc1ccccc1[C@@H]1[C@H](Oc2ccccc2)C(=O)N1CCn1cnc2c(NCc3ccccc3)ncnc21 (relative stereo),inactive,inactive,inactive,inactive,13,4.53,,,,,,,,,,,
CC(C)N[C@H](c1ccccc1F)[C@H](CO)CCCn1cnc2c(NCc3ccccc3)ncnc21 (relative stereo),inactive,inactive,inactive,inactive,,,23.6,> 4.25,> 100,,,,,,,,
CC(C)N1C(=O)[C@H](CCn2cnc3c(OCc4ccccc4)ncnc32)[C@H]1c1ccccc1 (relative stereo),inactive,inactive,inactive,inactive,,,,,,4.17,11.55,,,,,,
O=C1[C@@H](Oc2ccccc2)[C@@H](c2ccc(Cl)cc2)N1CCn1cnc2c(NCc3ccccc3)ncnc21 (relative stereo),inactive,inactive,inactive,inactive,,,,,,,,,,,,,
CCCN1C(=O)[C@H](CCCn2cnc3c(NCc4ccccc4)ncnc32)[C@H]1c1ccccc1 (relative stereo),inactive,inactive,inactive,inactive,,,,,,2.77,17.11,30.7,4.29,7.16,,,
O=C1[C@@H](OCc2ccccc2)[C@@H](c2ccccc2)N1CCn1cnc2c(NCc3ccccc3)ncnc21 (relative stereo),inactive,inactive,inactive,inactive,,,,,,,,,,,4.52,> 50,11.1
O=C1[C@@H](Oc2ccccc2)[C@@H](c2ccccc2)N1CCn1cnc2c(NCc3ccccc3)ncnc21 (relative stereo),inactive,inactive,inactive,inactive,,,,,,,,,,,,,
CC(C)N1C(=O)[C@H](CCn2cnc3c(NCc4ccccc4)ncnc32)[C@H]1c1ccccc1 (relative stereo),inactive,inactive,inactive,inactive,,,,,,,,,,,,,
OC[C@@H](Oc1ccccc1)[C@H](NCCCn1cnc2c(NCc3ccccc3)ncnc21)c1ccccc1 (relative stereo),inactive,inactive,inactive,inactive,,,,,,,,,,,,,
CCCN[C@H](c1ccccc1)[C@H](CO)CCCn1cnc2c(NCc3ccccc3)ncnc21 (relative stereo),inactive,inactive,inactive,inactive,,,,,,,,,,,,,
CC(C)N1C(=O)[C@H](CCCn2cnc3c(NCc4ccccc4)ncnc32)[C@H]1c1ccccc1F (relative stereo),inactive,inactive,inactive,inactive,,,7.79,9.71,75.6,,,,,,,,
O=C1[C@@H](OCc2ccccc2)[C@@H](c2ccc(Cl)cc2Cl)N1CCCn1cnc2c(NCc3ccccc3)ncnc21 (relative stereo),inactive,inactive,inactive,inactive,,,2.24,17.9,40.1,,,,,,,,
O=C1[C@@H](Oc2ccccc2)[C@@H](c2ccccc2)N1CCCn1cnc2c(NCc3ccccc3)ncnc21 (relative stereo),inactive,inactive,inactive,inactive,17.1,>5.75,8.05,5.79,46.6,3.56,>28.09,,,,,,
CO[C@@H]1C(=O)N(CCCn2cnc3c(NCc4ccccc4)ncnc32)[C@@H]1c1ccc(C(C)C)cc1 (relative stereo),inactive,inactive,inactive,inactive,,,,,,,,,,,,,
O=C1[C@H](CCn2cnc3c(OCc4ccccc4)ncnc32)[C@@H](c2ccccc2)N1Cc1ccccc1,inactive,inactive,inactive,inactive,,,,,,,,,,,,,
CC(C)N[C@H](c1ccccc1)[C@H](CO)CCn1cnc2c(NCc3ccccc3)ncnc21 (relative stereo),inactive,inactive,inactive,inactive,,,,,,,,,,,,,
O=C1[C@@H](Oc2ccccc2)[C@@H](c2ccccc2)N1CCCn1cnc2c(OCc3ccccc3)ncnc21 (relative stereo),inactive,inactive,inactive,inactive,,,,,,2.94,>34.05,70.8,4.13,17.2,,,
OC[C@@H](Oc1ccccc1)[C@H](NCCn1cnc2c(NCc3ccccc3)ncnc21)c1ccc(Cl)cc1 (relative stereo),inactive,inactive,inactive,inactive,11.5,6.19,1.92,4.29,8.23,,,,,,9.19,31.9,3.47
CO[C@H](CO)[C@H](NCCCn1cnc2c(NCc3ccccc3)ncnc21)c1ccc(C(C)C)cc1 (relative stereo),inactive,inactive,inactive,inactive,,,,,,,,,,,,,
